Measurements taken from ChEMBL document CHEMBL2331081, “Fragment-based drug design and identification of HJC0123, a novel orally bioavailable STAT3 inhibitor for cancer therapy” (Eur J Med Chem, 2013).
The source made the active and inactive calls. The rule behind the calls is not given here.

Columns and labels:
[1] = tested on: MCF7; assay: CYtotoxicity against ER-positive human MCF7 cells by MTS assay; assay type: functional, cell-based
In short: (§1)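 Cells seeded at 2×10^3/well, exposed to DMSO or 0.01, 0.1, 1, 5, 10 and 100 μM compound for 72 h. MTS reagent added, then OD at 550 nm read after 1 h at 37 °C. Quadruplicate wells per concentration.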

[2] = tested on: ASPC1; assay: CYtotoxicity against human AsPC1 cells by MTS assay; assay type: functional, cell-based; in short: as §1
[3] = tested on: MDA-MB-231; assay: CYtotoxicity against ER-negative human MDA-MB-231 cells by MTS assay; assay type: functional, cell-based; in short: as §1
[4] = tested on: PANC-1; assay: CYtotoxicity against human PANC1 cells by MTS assay; assay type: functional, cell-based; in short: as §1
[5] = tested on: MDA-MB-231; assay: Induction of apoptosis in human MDA-MB-231 cells assessed as viable cells at 1 uM after 48 hrs by annexin V-based flow cytometry (reference value: 90.62 %); assay type: functional; settings: MDA-MB-231, 48 h, read-out: Activity
[6] = tested on: MDA-MB-231; assay: Antiproliferative activity against human MDA-MB-231 cells assessed as change in cell morphology after 48 hrs by light microscopy; assay type: functional, cell-based
[7] = target: Signal transducer and activator of transcription 3 (Homo sapiens) (UniProt P40763); assay: Inhibition of total STAT3 protein expression in human MDA-MB-231 cells at 5 uM after 24 hrs by Western blot analysis; assay type: cell-based
Chain of Signal transducer and activator of transcription 3 (Homo sapiens) (P40763 whole entry): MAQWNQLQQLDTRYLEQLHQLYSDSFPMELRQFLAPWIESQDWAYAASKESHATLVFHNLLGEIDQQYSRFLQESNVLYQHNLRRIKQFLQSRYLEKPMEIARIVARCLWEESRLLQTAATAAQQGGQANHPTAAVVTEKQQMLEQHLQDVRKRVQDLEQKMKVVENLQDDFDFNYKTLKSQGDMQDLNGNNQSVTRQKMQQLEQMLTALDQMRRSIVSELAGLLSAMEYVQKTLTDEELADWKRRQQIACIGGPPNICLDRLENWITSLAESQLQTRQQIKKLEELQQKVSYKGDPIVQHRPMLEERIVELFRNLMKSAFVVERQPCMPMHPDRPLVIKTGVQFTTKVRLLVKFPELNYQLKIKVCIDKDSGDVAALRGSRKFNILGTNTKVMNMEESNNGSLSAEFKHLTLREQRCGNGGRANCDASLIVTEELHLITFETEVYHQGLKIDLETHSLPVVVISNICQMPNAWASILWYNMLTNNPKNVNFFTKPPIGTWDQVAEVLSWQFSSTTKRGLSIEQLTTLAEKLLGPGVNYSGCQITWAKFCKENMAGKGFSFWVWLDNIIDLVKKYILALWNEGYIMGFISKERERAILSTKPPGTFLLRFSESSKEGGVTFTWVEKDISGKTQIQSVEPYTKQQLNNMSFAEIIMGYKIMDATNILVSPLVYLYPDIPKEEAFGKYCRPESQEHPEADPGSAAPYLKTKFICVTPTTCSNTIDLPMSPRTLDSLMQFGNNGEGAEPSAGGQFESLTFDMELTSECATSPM
In short: (§2)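 Whole-cell lysates of treated MDA-MB-231 cells; 40 µg protein per lane run on 10% SDS-PAGE and transferred to nitrocellulose. Blocked in 5% milk/1% Tween 20 in TBS. Probed for pSTAT3-Y705 (1:3000), STAT3 (1:2000) and cleaved caspase-3 (1:2000), with β-actin as loading reference. Secondary antibody at 1:4000, ECL detection.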

[8] = tested on: MDA-MB-231; assay: Induction of apoptosis in human MDA-MB-231 cells assessed as early apoptotic cells at 5 uM after 48 hrs by annexin V-based flow cytometry (reference value: 4.16 %); assay type: functional
[9] = tested on: Mus musculus; assay: Toxicity in human MDA-MB-231 cells xenografted immunodeficient nude mouse assessed as change in body weight at 50 mg/kg, po; settings: in vivo
[10] = tested on: MDA-MB-231; assay: Cell cycle arrest in human MDA-MB-231 cells assessed as accumulation at S phase at 1 uM after 24 hrs by flow cytometry (reference value: 16.7 %); assay type: functional
[11] = tested on: MDA-MB-231; assay: Induction of apoptosis in human MDA-MB-231 cells assessed as early apoptotic cells at 1 uM after 48 hrs by annexin V-based flow cytometry (reference value: 4.16 %); assay type: functional
[12] = tested on: MDA-MB-231; assay: Induction of apoptosis in human MDA-MB-231 cells assessed as late apoptotic cells at 1 uM after 48 hrs by annexin V-based flow cytometry (reference value: 4.98 %); assay type: functional
[13] = tested on: MDA-MB-231; assay: Induction of apoptosis in human MDA-MB-231 cells assessed as dead cells at 5 uM after 48 hrs by annexin V-based flow cytometry (reference value: 0.24 %); assay type: functional
[14] = tested on: MDA-MB-231; assay: Induction of apoptosis in human MDA-MB-231 cells assessed as dead cells at 1 uM after 48 hrs by annexin V-based flow cytometry (reference value: 0.24 %); assay type: functional
[15] = target: Signal transducer and activator of transcription 3 (Homo sapiens) (UniProt P40763); assay: Inhibition of total STAT3 protein expression in human MDA-MB-231 cells at 5 uM after 48 hrs by Western blot analysis; assay type: cell-based; in short: as §2
[16] = tested on: MDA-MB-231; assay: Induction of apoptosis in human MDA-MB-231 cells assessed as dead cells at 2.5 uM after 48 hrs by annexin V-based flow cytometry (reference value: 0.24 %); assay type: functional
[17] = tested on: MDA-MB-231; assay: Cell cycle arrest in human MDA-MB-231 cells assessed as accumulation at G0/G1 phase at 2.5 uM after 24 hrs by flow cytometry (reference value: 53.6 %); assay type: functional
[18] = tested on: MDA-MB-231; assay: Induction of apoptosis in human MDA-MB-231 cells assessed as early apoptotic cells at 2.5 uM after 48 hrs by annexin V-based flow cytometry (reference value: 4.16 %); assay type: functional
[19] = tested on: MDA-MB-231; assay: Cell cycle arrest in human MDA-MB-231 cells assessed as accumulation at S phase at 5 uM after 24 hrs by flow cytometry (reference value: 16.7 %); assay type: functional
[20] = target: Signal transducer and activator of transcription 3 (Homo sapiens) (UniProt P40763); assay: Inhibition of STAT3 promoter activity in human MDA-MB-231 cells at 5 uM after 24 hrs by luciferase reporter gene assay relative to control; assay type: cell-based
In short: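 MDA-MB-231 cells seeded at 5×10^4/well in RPMI-1640 with 10% FBS and were transiently transfected 4 h after plating. Each well received 0.5 μg DNA: pSTAT3-Luc (95%) and renilla control vector (5%). Compound was added 5 h post-transfection for 24 h. Read-out is dual luciferase, as firefly/renilla ratio relative to DMSO control. Triplicate wells; representative of ≥3 independent experiments.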

[21] = tested on: MDA-MB-231; assay: Cell cycle arrest in human MDA-MB-231 cells assessed as accumulation at S phase after 24 hrs by flow cytometry; assay type: functional, cell-based
[22] = tested on: MDA-MB-231; assay: Cell cycle arrest in human MDA-MB-231 cells assessed as accumulation at G2/M phase at 2.5 uM after 24 hrs by flow cytometry (reference value: 25.1 %); assay type: functional
[23] = tested on: MDA-MB-231; assay: Induction of apoptosis in human MDA-MB-231 cells assessed as late apoptotic cells at 2.5 uM after 48 hrs by annexin V-based flow cytometry (reference value: 4.98 %); assay type: functional
[24] = tested on: MDA-MB-231; assay: Cell cycle arrest in human MDA-MB-231 cells assessed as accumulation at S phase at 2.5 uM after 24 hrs by flow cytometry (reference value: 16.7 %); assay type: functional
[25] = tested on: MDA-MB-231; assay: Cell cycle arrest in human MDA-MB-231 cells assessed as accumulation at G0/G1 phase at 1 uM after 24 hrs by flow cytometry (reference value: 53.6 %); assay type: functional
[26] = tested on: MDA-MB-231; assay: Cell cycle arrest in human MDA-MB-231 cells assessed as accumulation at G0/G1 phase at 5 uM after 24 hrs by flow cytometry (reference value: 53.6 %); assay type: functional
[27] = target: Signal transducer and activator of transcription 3 (Homo sapiens) (UniProt P40763); assay: Inhibition of STAT3 phosphorylation at Tyr-705 in human MDA-MB-231 cells at 5 uM after 48 hrs by Western blot analysis; assay type: cell-based; in short: as §2
[28] = tested on: MDA-MB-231; assay: Induction of apoptosis in human MDA-MB-231 cells assessed as caspase-3 cleavage at 5 uM after 24 to 48 hrs by Western blot analysis; assay type: functional, cell-based; in short: as §2
[29] = tested on: MDA-MB-231; assay: Induction of apoptosis in human MDA-MB-231 cells assessed as late apoptotic cells at 5 uM after 48 hrs by annexin V-based flow cytometry (reference value: 4.98 %); assay type: functional
[30] = tested on: MDA-MB-231; assay: Induction of apoptosis in human MDA-MB-231 cells assessed as viable cells at 2.5 uM after 48 hrs by annexin V-based flow cytometry (reference value: 90.62 %); assay type: functional; settings: MDA-MB-231, 48 h, read-out: Activity
[31] = tested on: MDA-MB-231; assay: Antitumor activity against human MDA-MB-231 cells xenografted in immunodeficient nude mouse assessed as reduction in tumor volume at 50 mg/kg, po administered 5 days a week; assay type: functional, organism-based; parameters: dose 50 mg/kg
In short: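 Female nude mice aged 4–6 weeks were used, housed in a barrier unit. Each mouse received 2.5×10^6 fresh MDA-MB-231 cells in 100 µL PBS into the 3rd mammary fat pad (orthotopic). Mice were randomized into 2 groups of 6–7. Oral dosing or vehicle (50% DMSO/50% PEG) started once tumors reached 200 mm³. Tumor volume measured daily, calculated as 0.5×L×W².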

[32] = tested on: MDA-MB-231; assay: Cell cycle arrest in human MDA-MB-231 cells assessed as accumulation at G2/M phase at 1 uM after 24 hrs by flow cytometry (reference value: 25.1 %); assay type: functional
[33] = tested on: MDA-MB-231; assay: Cell cycle arrest in human MDA-MB-231 cells assessed as accumulation at G2/M phase at 5 uM after 24 hrs by flow cytometry (reference value: 25.1 %); assay type: functional
[34] = tested on: MDA-MB-231; assay: Induction of apoptosis in human MDA-MB-231 cells assessed as viable cells at 5 uM after 48 hrs by annexin V-based flow cytometry (reference value: 90.62 %); assay type: functional; settings: MDA-MB-231, 48 h, read-out: Activity
[35] = target: Signal transducer and activator of transcription 3 (Homo sapiens) (UniProt P40763); assay: Inhibition of STAT3 phosphorylation at Tyr-705 in human MDA-MB-231 cells at 5 uM after 24 hrs by Western blot analysis; assay type: cell-based; in short: as §2

## O=C(Nc1ccc2c(c1)S(=O)(=O)C=C2)c1cc(Cl)ccc1O
[1]
  IC50: 0.91 µM
[2]
  IC50: 1.92 µM
[3]
  IC50: 1.64 µM
[4]
  IC50: 2.34 µM

## O=C(Nc1ccc2c(c1)S(=O)(=O)C=C2)c1c2ccccc2nc2ccccc12
[1]
  IC50: > 10 µM
[2]
  IC50: > 10 µM
[3]
  IC50: > 10 µM
[4]
  IC50: > 10 µM

## O=C(Nc1ccc2c(c1)S(=O)(=O)C=C2)c1cc(-c2ccccc2)nc2ccccc12
[5]
  viability at 1 µM: 80.8%
[6]
  Activity: Dose-dependent effect
[7]
  inhibition: Active
[8]
  Activity: 66.12%
[1]
  IC50: 0.1 µM
[9]
  Activity: Non-toxic
[10]
  Activity: 16.5%
[11]
  Activity: 9.31%
[12]
  Activity: 9.26%
[13]
  Activity: 0.14%
[14]
  Activity: 0.67%
[15]
  inhibition: Active
[16]
  Activity: 0.32%
[17]
  Activity: 43.7%
[18]
  Activity: 28.53%
[19]
  Activity: 26.2%
[20]
  inhibition: 65%
[21]
  Activity: Dose-dependent effect
[22]
  Activity: 27.5%
[23]
  Activity: 13.32%
[24]
  Activity: 21.9%
[25]
  Activity: 51.5%
[26]
  Activity: 34.1%
[27]
  inhibition: Active
[28]
  Activity: Active
[2]
  IC50: 1.25 µM
[29]
  Activity: 14.21%
[30]
  viability at 2.5 µM: 57.8%
[31]
  Activity: Active
[32]
  Activity: 27.6%
[33]
  Activity: 25.8%
[34]
  viability at 5 µM: 19.5%
[3]
  IC50: 0.29 µM
[35]
  inhibition: Active
[4]
  IC50: 0.26 µM

## N#C/C(=C\c1cccc(Br)n1)C(=O)Nc1ccc2c(c1)S(=O)(=O)C=C2
[1]
  IC50: 3.31 µM
[2]
  IC50: 1.54 µM
[3]
  IC50: 1.53 µM
[4]
  IC50: 1.64 µM

## O=C(Nc1ccc2c(c1)S(=O)(=O)C=C2)c1cc(-c2ccccc2)nc(-c2ccccc2)c1
[1]
  IC50: 0.65 µM
[2]
  IC50: 0.12 µM
[3]
  IC50: 0.45 µM
[4]
  IC50: 0.31 µM

## C[C@H](NC(=O)c1cc(-c2ccccc2)nc2ccccc12)c1ccccc1
[1]
  IC50: 2.24 µM
[2]
  IC50: > 10 µM
[3]
  IC50: 86 µM
[4]
  IC50: > 10 µM
